# From PubChem
# A selection: hits, their analogues and other compounds. The true share with any hit is near 6.7%.
# Beta cell apopt: blocks beta cell apoptosis; INS-1E cytokine-induced death, ATP luminescence, 48 h; percent of positive-control rescue, neutral wells zero; protection from apoptosis, % (concentration not given with the values); 300,000 tested, 0.8% active; AID 435005;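 active = Every replicate reaches about 75%, or at least half do and their mean reaches it too, limit read from the data; inconclusive = At least half of replicates reach the limit but their mean does not; inactive = Under half of replicates reach the limit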;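 also: higher means more ATP so stronger rescue from cytokine killing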
# PREPL inhibitor: inhibits the human prolyl oligopeptidase-like enzyme; Q4J6C6; recombinant PREPL, fluorescence polarization activity-based probe; inhibition, % at 5.96 µM; 320,000 tested, 0.68% active; in the data active = inhibition above about 43%
# Target sequence (Q4J6C6 whole entry, looked up): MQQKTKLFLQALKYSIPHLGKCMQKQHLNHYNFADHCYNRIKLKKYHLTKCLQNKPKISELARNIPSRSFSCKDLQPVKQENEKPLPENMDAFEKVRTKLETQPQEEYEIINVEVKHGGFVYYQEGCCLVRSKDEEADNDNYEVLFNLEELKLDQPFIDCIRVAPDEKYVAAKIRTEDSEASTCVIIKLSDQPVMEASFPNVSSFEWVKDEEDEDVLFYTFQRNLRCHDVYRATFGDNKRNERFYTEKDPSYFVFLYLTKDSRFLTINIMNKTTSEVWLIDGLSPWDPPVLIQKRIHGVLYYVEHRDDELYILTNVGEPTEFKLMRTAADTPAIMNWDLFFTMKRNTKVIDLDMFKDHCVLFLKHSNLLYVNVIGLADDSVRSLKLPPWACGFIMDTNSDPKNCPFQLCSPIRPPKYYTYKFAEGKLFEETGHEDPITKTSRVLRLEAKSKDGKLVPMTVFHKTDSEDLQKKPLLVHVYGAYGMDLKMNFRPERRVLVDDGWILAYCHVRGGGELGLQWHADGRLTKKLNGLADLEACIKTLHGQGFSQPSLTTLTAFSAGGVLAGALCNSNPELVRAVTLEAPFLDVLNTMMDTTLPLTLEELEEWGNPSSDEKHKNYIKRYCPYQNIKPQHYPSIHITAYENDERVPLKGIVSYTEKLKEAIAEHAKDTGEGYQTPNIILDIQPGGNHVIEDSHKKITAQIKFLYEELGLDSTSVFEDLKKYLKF
# T cruzi inh: blocks replication of Trypanosoma cruzi; T. cruzi beta-gal in NIH3T3, luminescence, 90 h; inhibition, % (concentration not given with the values); 300,000 tested, 1.4% active; AID 1885;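 active = mean inhibition across valid replicates above about 55%, limit read from the data; inconclusive = mean below that limit but half or more replicates reach it; inactive = mean below it, under half of replicates reach it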;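 also: signal also drops with host cell toxicity which is not excluded here; higher percent means less beta-gal luminescence so fewer parasites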
#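 System: NIH/3T3 fibroblasts plus reporter T. cruzi. Medium: DMEM plus 2% FBS. Probe or stimulus: 5000 reporter trypomastigotes per well. Compound: single 50 nL compound addition per well in DMSO. Incubation: co-culture of at least 90 h after 3 h attachment. Detection: GalScreen β-gal luminescence, detergent lysis, 60 min. Evaluation: parasite load inhibition, %.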
# CSC inhib: cancer stem cell inhibition; cancer stem cell-like cells viability, luminescence; inhibition, % at 7.5 µM; 300,000 tested, 1.1% active; in the data active = inhibition above about 75%; inconclusive = no clear call, values can overlap the other calls; tested in HMLE shEcad cells
# CHOP inhibitor: CHOP inhibition in unfolded protein response. CHO-K1 CHOP-promoter luciferase, tunicamycin-induced, 15-18 h. inhibition, % at 10 µM. 220,000 tested, 3.8% active. AID 2732;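 active = compounds that reduced the stress-induced luciferase reporter signal by more than about 70% of percent inhibition, limit read from the data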
# GRIN3A LBD mod: NR3A (human) ligand-binding domain modulation. Tm shift relative to glycine control, % at 25 µM. NR3A LBD differential scanning fluorimetry, Tm shift; 0% = protein alone, 100% = glycine-bound protein. 340,000 tested, 2.5% active;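 active = melting temperature shift of at least 10% of the positive control shift, at one fixed dose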
# A number is an active result; - = inactive; ? = inconclusive; . = not tested or not shown.
SMILES,Beta cell apopt,PREPL inhibitor,T cruzi inh,CSC inhib,CHOP inhibitor,GRIN3A LBD mod
CCC(C(=O)N1CCC2(CC1)OCCO2)n1c2ccccc2c2nc(=O)cc(C)n21 (stereo not given),-,-,-,-,.,-
CN1CCN(C(=O)O[C@H]2c3nccnc3C(=O)N2c2ccc(Cl)cn2)CC1,-,-,-,-,.,-
Nc1ncnc2c1ncn2[C@@H]1O[C@H](COP(=O)(O)CP(=O)(O)OP(=O)(O)O)[C@H](O)C1O (stereo not given in full),.,.,.,.,-,.
CN1CCN(c2ccc([N+](=O)[O-])c3no[n+]([O-])c23)CC1,107,-,-,104,107,-
Cc1ccc(CN2CCN(Cc3ccccc3)CC2)cc1,-,-,59,-,-,-
COC1C(O)C(C)OC(OC2C(Oc3cccc4c(O)c5c(=O)oc6ccc(C)c7c(=O)oc(c34)c5c67)OC(C)C(O)C2O)C1O (stereo not given),.,.,.,.,.,-
CCOc1ccccc1OCC(=O)Nc1ccc(Cl)cc1C(=O)c1ccccc1,-,-,-,-,-,-
C/C(=N\Nc1ccccc1)c1c(O)[nH]c(=O)[nH]c1=O,.,-,-,82,-,-
O=C(CN1CCCC1)Nc1ccc(Cl)cc1C(=O)c1ccccc1,-,-,-,85,-,-
CN1CCCN(C(=O)COc2ccccc2Br)CC1,-,-,-,-,.,-
COC(=O)C1=C(c2ccc(-c3ccccc3)c(F)c2)C[C@@H]2CC[C@H]1N2C(=O)N1CCc2cc(OC)c(OC)cc2C1,-,-,.,-,.,-
CCCCOc1ccc(CN2CCN(CCO)CC2)cc1,-,-,-,-,-,-
CC1Oc2cc3c(-c4c(O)cc(O)c5c(O)c6c(cc45)OC(C)C(C)C6=O)c(O)cc(O)c3c(O)c2C(=O)C1C (stereo not given),109,85,-,-,102,18
C[C@@H]1O[C@@H](O[C@H]2C[C@@H](O)[C@]3(CO)[C@@H]4C(CC[C@]3(O)C2)[C@@]2(O)CC[C@H](C3COC(=O)C3)[C@@]2(C)C[C@H]4O)[C@H](O)[C@H](O)[C@H]1O (stereo not given in full),-,-,.,83,-,-
O=C(COC(=O)c1cccc(O)c1)Nc1ccc(Cl)cc1C(=O)c1ccccc1,-,-,-,-,80,-
C/C(=N\Nc1ccccc1)c1c(O)n(Cc2ccccc2)c(=O)[nH]c1=O,-,-,-,110,-,-
COC(=O)C1=C(c2ccc(C(C)=O)cc2)C[C@@H]2CC[C@H]1N2C(=O)NCCOc1ccccc1Cl,-,-,.,-,.,-
C/C(=N\NC(=O)c1ccccc1O)c1c(O)n(Cc2ccccc2)c(=O)[nH]c1=O,-,-,-,-,-,-
O=P(Oc1ccc(-c2ccccc2)cc1)(N1CC1)N1CC1,.,.,.,.,.,-
CN=C1CN(O)C(c2ccccc2)c2cc(Cl)ccc2N1 (stereo not given),.,.,.,.,.,-
OCCNc1c2c(nc3ccccc13)CCCC2,-,-,-,-,-,12
C/C(=N\Nc1ccccc1)c1c(O)n(C)c(=O)n(C)c1=O,-,-,-,91,-,-
Cc1cc([N+](=O)[O-])c2ccccc2[n+]1[O-],115,-,79,-,104,-
C/C(=N\Nc1ccccc1)c1c(O)n(-c2ccccc2)c(=O)[nH]c1=O,-,-,.,75,-,-
Cc1ccc(C2=NC(C)(C)N3C2C3c2ccc([N+](=O)[O-])cc2)cc1 (stereo not given),-,-,-,-,70,-
SMILES,Beta cell apopt,PREPL inhibitor,T cruzi inh,CSC inhib,CHOP inhibitor,GRIN3A LBD mod
NS(=O)(=O)c1ccc(N=Cc2c(O)n(C3CCCCC3)c(=O)n(C3CCCCC3)c2=O)cc1,-,-,?,90,112,14
COc1ccc(C(=O)NC(=S)N2C[C@H]3C[C@H](C2)c2cccc(=O)n2C3)cc1,-,-,-,-,.,-
O=[N+]([O-])c1ccc(C2[C@H]3C(c4ccccc4)=NC4(CCCC4)N23)cc1 (stereo not given in full),-,-,-,-,-,-
C/C(=N\N=C(N)N)c1ccccc1,-,-,-,-,-,-
O=P(Oc1ccccc1)(Oc1ccccc1)N1CCN(c2ccc(F)cc2)CC1,78,-,-,-,-,-
Cn1c(O)c(C(=O)c2ccccc2)c(=O)n(C)c1=O,-,-,-,-,-,-
CCCCCCOc1ccc(CN2CCN(CCO)CC2)cc1,-,-,-,83,-,-
